Values after ≈ are worked out from the molar mass of the structure shown.

Common to all, as to assay type: functional
In one assay the test system is Athelia rolfsii. Briefly: Fungicidal activity against Athelia rolfsii by poisoned food technique. Conditions: Agroathelia rolfsii; read-out: ED50 (the source's name).
Another assay has as its system Fusarium oxysporum. Nature of the assay: Fungicidal activity against Fusarium oxysporum by poisoned food technique. Conditions: read-out: ED50 (the source's name).
For assay [1], the system named is Tribolium castaneum. Briefly: Insecticidal activity against adult Tribolium castaneum (red flour beetle) in compound pre-treated green gram grains assessed as mortality at 20 mg/kg after 48 hr by feeding based residue method. The following applies: in Vigna radiata. In a few lines: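 Green gram grains are treated with compound in dichloromethane (0.6 mg in 5 mL) at 20 mg active ingredient per kg grain (0.002%). Ten adults are released onto 10 g of treated grain in a plastic box. Mortality is recorded after 48 h. Triplicate, solvent-treated control.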

The next assay deals with Rhizoctonia solani. Nature of the assay: Fungicidal activity against Rhizoctonia solani by poisoned food technique. Conditions: read-out: ED50 (the source's name).
The test system of assay [2] is Spodoptera litura. Nature of the assay: Insecticidal activity against third-instar larval stage of Spodoptera litura assessed as mortality at 0.1% applied topically on the ventral side of the larvae measured after 24 hr by contact method. In a few lines: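 Field-collected larvae are reared in the lab at 27 ± 1 °C and 70% RH. Two microliters of a 0.1% dichloromethane solution is applied to the ventral side. Ten treated larvae are kept per glass bottle and fed fresh castor leaves. Mortality is recorded at 24 h. Triplicate, solvent control.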

Assay [3] deals with Spodoptera litura. Briefly: Insecticidal activity against third-instar larval stage of prestarved Spodoptera litura in castor leaf assessed as mortality at 0.1% treated for 2 secs before larval infestation measured after 24 hr by feeding method. In a few lines: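 Castor leaf is dipped 2 s in 0.1% compound solution, air-dried, and placed on moist filter paper in 9 cm Petri plates. Larvae starved 4 h beforehand are released singly, one per plate. Thirty replicates per treatment, solvent control. Mortality is scored after 24 h.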

For the next assay, the system named is Alternaria porri. Briefly: Fungicidal activity against Alternaria porri by poisoned food technique. The following applies: read-out: ED50 (the source's name).
The subject of the next assay is Callosobruchus maculatus. Briefly: Insecticidal activity against adult Callosobruchus maculatus assessed as mortality at 0.1% at 27 +/-1 degC after 24 hr by contact based film residue method. In a few lines:
(§1)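 Lab-reared adults, 2-5 days old, exposed to a dry film: 1 mL of 0.1% compound solution in dichloromethane is swirled in a 90 mm Petri plate and dried 3-5 min. Ten adults per plate are held at 27 ± 1 °C and 70% RH. Mortality is scored at 24 h, with no response to touch counted as dead. Triplicates, solvent control, malathion reference.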

In a further assay the test system is Macrophomina phaseolina. Nature of the assay: Fungicidal activity against Rhizoctonia bataticola by poisoned food technique. Conditions: read-out: ED50 (the source's name).
For assay [4], the system named is Tribolium castaneum. Nature of the assay: Insecticidal activity against adult Tribolium castaneum (red flour beetle) assessed as mortality at 0.1% at 27 +/-1 degC after 24 hr by contact based film residue method. An outline of the steps:
as §1

As to `CCn1cc(C(=O)N/N=C/c2ccc3ccccc3c2)c(=O)c2ccc(C)nc21`, the EC50 worked out at 202 µg/mL (≈ 526 µM) with Athelia rolfsii; 89.5 µg/mL (≈ 233 µM) in the assay on Fusarium oxysporum; 192 µg/mL (≈ 498 µM) with Rhizoctonia solani; 75.6 µg/mL (≈ 197 µM) with Alternaria porri; 256 µg/mL (≈ 666 µM) with Macrophomina phaseolina. Besides, the mortality at 20 mg/kg in the assay with Tribolium castaneum [1] stood at 10%. For the same compound, the mortality is 10% in the assay on Spodoptera litura [2], 70% in the assay with Spodoptera litura [3] and 0% in the assay on Callosobruchus maculatus.

In the case of `CCn1cc(C(=O)N/N=C/c2c3ccccc3cc3ccccc23)c(=O)c2ccc(C)nc21`, the EC50 in the assay on Athelia rolfsii stood at 429 µg/mL (≈ 986 µM); in the assay with Fusarium oxysporum it was 222 µg/mL (≈ 511 µM); in the assay with Rhizoctonia solani, 374 µg/mL (≈ 861 µM); in the assay on Alternaria porri it was 151 µg/mL (≈ 348 µM); with Macrophomina phaseolina it was 390 µg/mL (≈ 897 µM). The mortality at 20 mg/kg in the assay with Tribolium castaneum [1] was 15%. For the same compound, the values for the mortality in the assay on Spodoptera litura [2], with Spodoptera litura [3] and in the assay on Callosobruchus maculatus were 10%, 20% and 10%, respectively.

`CCn1cc(C(=O)NN=C2CCCCC2)c(=O)c2ccc(C)nc21`: the EC50 in the assay on Athelia rolfsii was found to be 177 µg/mL (≈ 543 µM); with Fusarium oxysporum, 62.6 µg/mL (≈ 192 µM); with Rhizoctonia solani it was 166 µg/mL (≈ 510 µM); in the assay with Alternaria porri it was 34.2 µg/mL (≈ 105 µM); with Macrophomina phaseolina, 188 µg/mL (≈ 577 µM). In addition, the mortality at 20 mg/kg in the assay with Tribolium castaneum [1] turned out to be 15%. Also, the mortality in the assay on Spodoptera litura [3] stood at 70%; in the assay on Callosobruchus maculatus, 0%.

In the case of `CCn1cc(C(=O)NN=C2C3CC4CC(C3)CC2C4)c(=O)c2ccc(C)nc21`, the EC50 in the assay with Athelia rolfsii came to 524 µg/mL (≈ 1380 µM); in the assay with Fusarium oxysporum it was 258 µg/mL (≈ 683 µM); in the assay with Rhizoctonia solani it was 405 µg/mL (≈ 1070 µM); in the assay on Alternaria porri, 133 µg/mL (≈ 351 µM); in the assay on Macrophomina phaseolina it was 638 µg/mL (≈ 1690 µM). Further, the mortality at 20 mg/kg in the assay with Tribolium castaneum [1] worked out at 10%. Also, the figures for the mortality with Spodoptera litura [2], in the assay with Spodoptera litura [3] and in the assay on Callosobruchus maculatus were 10%, 50% and 0%, respectively.

Consider `CCn1cc(C(=O)N/N=C/c2ccc(OC)cc2)c(=O)c2ccc(C)nc21`, for which the EC50 was determined as 320 µg/mL (≈ 879 µM) with Athelia rolfsii; 152 µg/mL (≈ 416 µM) in the assay with Fusarium oxysporum; 238 µg/mL (≈ 654 µM) with Rhizoctonia solani; 121 µg/mL (≈ 332 µM) with Alternaria porri; 301 µg/mL (≈ 825 µM) in the assay with Macrophomina phaseolina. For the same compound, the mortality at 20 mg/kg in the assay with Tribolium castaneum [1] is 30%. The mortality in the assay on Spodoptera litura [3] and in the assay with Callosobruchus maculatus was 70% throughout.

`CCn1cc(C(=O)N/N=C/c2ccc(C)cc2)c(=O)c2ccc(C)nc21`: the EC50 in the assay on Athelia rolfsii worked out at 374 µg/mL (≈ 1070 µM); in the assay on Fusarium oxysporum it was 195 µg/mL (≈ 560 µM); with Rhizoctonia solani it was 372 µg/mL (≈ 1070 µM); in the assay with Alternaria porri, 87.3 µg/mL (≈ 251 µM); with Macrophomina phaseolina, 378 µg/mL (≈ 1080 µM). The mortality was found to be 10% with Spodoptera litura [2], 70% in the assay with Spodoptera litura [3] and 20% in the assay with Callosobruchus maculatus.

In the case of `CCn1cc(C(=O)N/N=C/c2ccccc2F)c(=O)c2ccc(C)nc21`, the EC50 in the assay with Athelia rolfsii is 540 µg/mL (≈ 1530 µM); in the assay on Fusarium oxysporum, 107 µg/mL (≈ 305 µM); in the assay on Rhizoctonia solani it was 359 µg/mL (≈ 1020 µM); in the assay on Alternaria porri, 78.3 µg/mL (≈ 222 µM); with Macrophomina phaseolina, 668 µg/mL (≈ 1900 µM). In addition, the mortality at 20 mg/kg with Tribolium castaneum [1] amounted to 10%. In addition, the results for the mortality in the assay on Spodoptera litura [2], with Spodoptera litura [3] and in the assay on Callosobruchus maculatus were 10%, 90% and 30%, respectively.

`CCn1cc(C(=O)N/N=C/c2ccccc2Cl)c(=O)c2ccc(C)nc21`: the EC50 turned out to be 570 µg/mL (≈ 1550 µM) with Athelia rolfsii; 143 µg/mL (≈ 389 µM) with Fusarium oxysporum; 246 µg/mL (≈ 666 µM) in the assay on Rhizoctonia solani; 90.1 µg/mL (≈ 244 µM) in the assay on Alternaria porri; 593 µg/mL (≈ 1610 µM) with Macrophomina phaseolina. Also, the mortality at 20 mg/kg in the assay on Tribolium castaneum [1] worked out at 10%. For the same compound, the mortality in the assay on Spodoptera litura [2] was found to be 10%; in the assay on Spodoptera litura [3], 10%; in the assay with Callosobruchus maculatus it was 30%.

For `CCn1cc(C(=O)N/N=C/c2cccc(Br)c2)c(=O)c2ccc(C)nc21`, the EC50 in the assay with Athelia rolfsii is 380 µg/mL (≈ 920 µM); in the assay on Fusarium oxysporum, 209 µg/mL (≈ 506 µM); in the assay with Rhizoctonia solani, 439 µg/mL (≈ 1060 µM); with Alternaria porri, 125 µg/mL (≈ 303 µM); with Macrophomina phaseolina it was 628 µg/mL (≈ 1520 µM). For the same compound, the mortality is recorded as 10% with Spodoptera litura [2], 20% in the assay on Spodoptera litura [3] and 20% in the assay with Callosobruchus maculatus.

For the compound `CCn1cc(C(=O)N/N=C/c2ccccc2[N+](=O)[O-])c(=O)c2ccc(C)nc21`, the EC50 in the assay on Athelia rolfsii was 655 µg/mL (≈ 1730 µM); with Fusarium oxysporum it was 169 µg/mL (≈ 445 µM); in the assay with Rhizoctonia solani it was 329 µg/mL (≈ 866 µM); with Alternaria porri, 71.3 µg/mL (≈ 188 µM); in the assay on Macrophomina phaseolina, 610 µg/mL (≈ 1610 µM). Further, in the assay on Tribolium castaneum [1], the mortality at 20 mg/kg was 20%. For the same compound, the mortality with Spodoptera litura [2] was 30%; with Spodoptera litura [3], 100%; in the assay on Callosobruchus maculatus, 60%.

As to `CCn1cc(C(=O)N/N=C/c2ccc([N+](=O)[O-])cc2)c(=O)c2ccc(C)nc21`, the EC50 in the assay on Athelia rolfsii stood at 464 µg/mL (≈ 1220 µM); in the assay on Fusarium oxysporum, 125 µg/mL (≈ 330 µM); with Rhizoctonia solani it was 226 µg/mL (≈ 595 µM); with Alternaria porri it was 70.1 µg/mL (≈ 185 µM); with Macrophomina phaseolina, 575 µg/mL (≈ 1520 µM). For the same compound, the mortality with Spodoptera litura [2] was 10%; in the assay on Spodoptera litura [3], 90%; with Callosobruchus maculatus, 10%.

Turning to `CCn1cc(C(=O)N/N=C/c2ccc(O)cc2)c(=O)c2ccc(C)nc21`, the EC50 in the assay on Athelia rolfsii came to 364 µg/mL (≈ 1040 µM); with Fusarium oxysporum it was 181 µg/mL (≈ 517 µM); in the assay on Rhizoctonia solani, 330 µg/mL (≈ 943 µM); with Alternaria porri, 146 µg/mL (≈ 416 µM); in the assay with Macrophomina phaseolina it was 308 µg/mL (≈ 878 µM). The mortality is 10% in the assay on Spodoptera litura [2], 70% with Spodoptera litura [3] and 40% in the assay with Callosobruchus maculatus.

`CCOC(=O)CC(SP(=S)(OC)OC)C(=O)OCC` (stereo not given) [MALATHION]: the mortality in the assay with Tribolium castaneum [4] and with Callosobruchus maculatus was 100% in each case. For the same compound, the mortality at 20 mg/kg in the assay with Tribolium castaneum [1] amounted to 100%.

(Values after ChEMBL document CHEMBL3045963, “Synthesis of nalidixic acid based hydrazones as novel pesticides” (2010).)
